Assay results from ChEMBL document CHEMBL1152893, “Synthesis and in vitro trichomonicidal, giardicidal and amebicidal activity of N-acetamide(sulfonamide)-2-methyl-4-nitro-1H-imidazoles” (Eur J Med Chem, 2009).
pIC50: −log10 of the molar value.

Legend:
Giardia intestinalis [1] = test: Antiparasitic activity against Giardia intestinalis IMSS:0696 trophozoites after 48 hrs by […]; assay type: functional, organism-based; conditions: Giardia duodenalis, IMSS:0696, 48 h
In short: (§1)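 Axenic trophozoites grown in modified TYI-S-33 with 10% calf serum and bovine bile; exposed 48 h at 37 °C to increasing compound concentrations, DMSO as negative control. Then washed, subcultured 48 h in fresh drug-free medium and counted. IC50 by Probit analysis; triplicate, repeated at least twice.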

Entamoeba histolytica [2] = test: Amebicidal activity against Entamoeba histolytica HM-1:IMSS trophozoites after 48 hrs by […]; assay type: functional, organism-based; in short: as §1
Trichomonas vaginalis [3] = test: Antiparasitic activity against Trichomonas vaginalis GT3 trophozoites after 48 hrs by […]; assay type: functional, organism-based; conditions: GT3, 48 h; in short: as §1
[4] = Cytotoxicity against MDCK cells after 72 hrs by MTT assay; assay type: cell-based, Canis lupus familiaris; conditions: dog
In short: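 MDCK cells in DMEM with 10% FBS and penicillin/streptomycin, 37 °C, 5% CO2. 1.5×10⁴ cells/well seeded; above 80% confluence, medium replaced and compounds added from 6.25 upward, DMSO final 0.05%. After 72 h, MTT added for 4 h at 37 °C. Formazan dissolved in acidified isopropanol (0.4 N HCl), OD 540 nm; untreated cells as negative control; CC50 calculated.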

[5] = Selectivity index, ratio of CC50 for MDCK cells to IC50 for Trichomonas vaginalis GT3 trophozoites; assay type: functional
[6] = Selectivity index, ratio of CC50 for MDCK cells to IC50 for Giardia intestinalis IMSS:0696 trophozoites; assay type: functional
[7] = Selectivity index, ratio of CC50 for MDCK cells to IC50 for Entamoeba histolytica HM-1:IMSS trophozoites; assay type: functional
Entamoeba histolytica [8] = test: Ratio of 2-methyl-4(5)-nitroimidazole IC50 to compound IC50 for Entamoeba histolytica HM-1:IMSS trophozoites; assay type: functional
Trichomonas vaginalis [9] = test: Ratio of Benznidazole IC50 to compound IC50 for Trichomonas vaginalis GT3 trophozoites; assay type: functional
Trichomonas vaginalis [10] = test: Ratio of 2-methyl-4(5)-nitroimidazole IC50 to compound IC50 for Trichomonas vaginalis GT3 trophozoites; assay type: functional
Giardia intestinalis [11] = test: Ratio of 2-methyl-4(5)-nitroimidazole IC50 to compound IC50 for Giardia intestinalis IMSS:0696 trophozoites; assay type: functional, Giardia duodenalis
Giardia intestinalis [12] = test: Ratio of Benznidazole IC50 to compound IC50 for Giardia intestinalis IMSS:0696 trophozoites; assay type: functional, Giardia duodenalis

SMILES | pIC50 (Giardia intestinalis [1]) | pIC50 (Trichomonas vaginalis [3]) | pIC50 (Entamoeba histolytica [2]) | CC50 at 72 h [4] [µM] | Ratio CC50/IC50 [5] | Ratio CC50/IC50 [6] | Ratio CC50/IC50 [7] | Ratio IC50 (Entamoeba histolytica [8]) | Ratio IC50 (Trichomonas vaginalis [9]) | Ratio IC50 (Trichomonas vaginalis [10]) | Ratio IC50 (Giardia intestinalis [11]) | Ratio IC50 (Giardia intestinalis [12])
Cc1nc([N+](=O)[O-])cn1CC(=O)Nc1ccccc1 | 4.31 | 4.61 | 4.58 | 1140 | 46 | 23 | 43 |  |  |  |  | 
Cc1nc([N+](=O)[O-])cn1CC(=O)Nc1c(Cl)cccc1Cl | 4.66 | 4.43 | 4.60 | 396 | 11 | 18 | 16 |  |  |  |  | 
Cc1nc([N+](=O)[O-])cn1CC(=O)NCc1ccccc1 | 4.75 | 5.10 | 5.40 | 77.5 | 10 | 4 | 20 | 2 | 2 | 5 |  | 
Cc1nc([N+](=O)[O-])cn1CC(=O)Nc1ccc(Cl)cc1 | 4.80 | 5.04 | 4.74 | 642 | 70 | 40 | 35 |  | 2 | 5 |  | 
Cc1nc([N+](=O)[O-])cn1CC(=O)Nc1ccc(F)cc1 | 4.68 | 5.25 | 4.95 | 828 | 148 | 39 | 74 |  | 3 | 6 |  | 
CC(=O)Nc1ccc(S(=O)(=O)n2cc([N+](=O)[O-])nc2C)cc1 | 4.70 | 5.06 | 5.41 | 1030 | 118 | 51 | 265 | 2 |  |  |  | 
Cc1nc([N+](=O)[O-])cn1CC(=O)Nc1ccc([N+](=O)[O-])cc1 | 4.81 | 5.18 | 4.81 | 798 | 120 | 52 | 52 |  |  |  |  | 
Cc1nc([N+](=O)[O-])cn1CC(=O)Nc1cccc(C(F)(F)F)c1 | 4.42 | 4.17 | 4.54 | 435 | 6 | 12 | 15 |  |  |  |  | 
O=C(Cn1ccnc1[N+](=O)[O-])NCc1ccccc1 [BENZNIDAZOLE] | 4.65 | 4.73 | 5.37 |  |  |  |  |  |  |  |  | 

Continued by rising pIC50 (Giardia intestinalis [1]), values first:

pIC50 (Giardia intestinalis [1]) | pIC50 (Trichomonas vaginalis [3]) | SMILES | pIC50 (Entamoeba histolytica [2]) | CC50 at 72 h [4] [µM] | Ratio CC50/IC50 [5] | Ratio CC50/IC50 [6] | Ratio CC50/IC50 [7] | Ratio IC50 (Entamoeba histolytica [8]) | Ratio IC50 (Trichomonas vaginalis [9]) | Ratio IC50 (Trichomonas vaginalis [10]) | Ratio IC50 (Giardia intestinalis [11]) | Ratio IC50 (Giardia intestinalis [12])
4.81 | 5.12 | Cc1nc([N+](=O)[O-])cn1S(=O)(=O)c1ccc(Cl)cc1 | 5.39 | 578 | 76 | 38 | 144 |  |  |  |  | 
4.85 | 5.00 | Cc1ccc(S(=O)(=O)n2cc([N+](=O)[O-])nc2C)cc1 | 5.45 | 988 | 99 | 71 | 278 | 2 |  |  |  | 
4.92 | 4.90 | Cc1nc([N+](=O)[O-])cn1S(=O)(=O)c1ccccc1 | 5.17 | 1270 | 101 | 106 | 188 |  |  |  |  | 
4.95 | 4.85 | Cc1nc([N+](=O)[O-])cn1CC(=O)Nc1ccc(C#N)cc1 | 4.38 | 672 | 47 | 60 | 16 |  |  | 3 |  | 2
4.97 | 4.94 | Cc1nc([N+](=O)[O-])cn1S(=O)(=O)c1ccc(F)cc1 | 5.35 | 813 | 71 | 77 | 183 |  |  |  |  | 
5.12 | 5.53 | Cc1nc([N+](=O)[O-])cn1S(=O)(=O)c1ccc([N+](=O)[O-])cc1 | 5.14 | 611 | 209 | 82 | 84 |  | 6 | 14 | 2 | 2
5.18 | 5.08 | COc1ccc(S(=O)(=O)n2cc([N+](=O)[O-])nc2C)cc1 | 5.07 | 321 | 38 | 49 | 38 |  |  |  | 2 | 2
5.27 | 6.54 | Cc1ncc([N+](=O)[O-])n1CCO [METRONIDAZOLE] |  | 68 |  |  |  |  |  |  |  | 
